Measured values taken from ChEMBL document CHEMBL1129565, “Selective inhibitors of monoamine oxidase. 3. Structure-activity relationship of tricyclics bearing imidazoline, oxadiazole, or tetrazole groups” (J Med Chem, 1996).

Columns and labels:
[1] = biological target: T1, Amine oxidase [flavin-containing] A (Rattus norvegicus, UniProt P21396); assay: Inhibition of the enzyme Monoamine oxidase A which was not completely reverserved after 24 hr of dialysis after 25 mg/kg po administration *; format: organism-based; design: dose 25 mg/kg, route oral; conditions: in vivo
T1 sequence (P21396 whole entry): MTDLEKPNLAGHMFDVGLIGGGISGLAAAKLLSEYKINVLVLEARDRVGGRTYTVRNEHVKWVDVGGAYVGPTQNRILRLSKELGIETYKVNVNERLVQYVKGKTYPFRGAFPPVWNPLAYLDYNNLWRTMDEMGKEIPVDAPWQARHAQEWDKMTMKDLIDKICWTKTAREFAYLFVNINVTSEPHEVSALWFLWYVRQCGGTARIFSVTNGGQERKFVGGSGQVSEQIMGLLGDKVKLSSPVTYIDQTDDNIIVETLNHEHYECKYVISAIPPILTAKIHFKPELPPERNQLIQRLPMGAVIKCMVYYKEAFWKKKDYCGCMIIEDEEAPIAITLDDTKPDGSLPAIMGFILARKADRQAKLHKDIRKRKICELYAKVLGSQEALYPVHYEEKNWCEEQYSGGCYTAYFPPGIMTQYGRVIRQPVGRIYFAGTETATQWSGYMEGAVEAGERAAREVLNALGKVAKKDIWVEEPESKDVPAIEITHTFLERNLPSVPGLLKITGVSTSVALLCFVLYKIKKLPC

[2] = biological target: T2, Amine oxidase [flavin-containing] B (Rattus norvegicus, UniProt P19643); assay: Inhibitory activity against rat brain mitochondrial Monoamine oxidase B; NS=not significant ta 1 uM
T2 sequence (P19643 whole entry): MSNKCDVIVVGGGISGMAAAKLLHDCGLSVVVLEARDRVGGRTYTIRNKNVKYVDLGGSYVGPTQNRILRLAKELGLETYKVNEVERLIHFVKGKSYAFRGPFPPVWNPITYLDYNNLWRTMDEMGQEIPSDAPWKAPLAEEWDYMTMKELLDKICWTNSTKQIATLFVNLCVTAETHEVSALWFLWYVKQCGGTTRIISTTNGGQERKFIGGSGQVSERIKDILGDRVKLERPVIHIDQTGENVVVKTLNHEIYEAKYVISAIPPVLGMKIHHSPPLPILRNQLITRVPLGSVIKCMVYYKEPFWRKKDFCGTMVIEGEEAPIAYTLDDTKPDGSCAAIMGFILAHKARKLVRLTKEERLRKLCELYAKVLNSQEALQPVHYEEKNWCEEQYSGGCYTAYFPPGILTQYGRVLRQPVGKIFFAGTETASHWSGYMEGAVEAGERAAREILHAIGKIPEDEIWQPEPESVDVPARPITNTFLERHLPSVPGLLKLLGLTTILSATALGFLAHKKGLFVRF
How it was run: (§1)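 Rat brain mitochondrial MAO extract preincubated with inhibitor 15 min at 37 °C in 50 mM potassium phosphate pH 7.4. [14C]phenethylamine added at 10 μM final, then 20 min incubation. Pargyline 2 mM blanks. Stopped with HCl, products extracted into ethyl acetate/toluene and counted radiometrically. Triplicates; IC50 from mean % inhibition vs log concentration.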

[3] = biological target: T1, Amine oxidase [flavin-containing] A; assay: Inhibitory concentration against rat brain mitochondrial monoamine oxidase A
How it was run: as §1, with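 “[3H]serotonin” for “[14C]phenethylamine”, “0.2” for “10”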

[4] = biological target: T2, Amine oxidase [flavin-containing] B; assay: Inhibitory activity against rat brain mitochondrial Monoamine oxidase B at 0.2 uM; how it was run: as §1
[5] = biological target: T1, Amine oxidase [flavin-containing] A; assay: Inhibition of the enzyme MAO A which was not completely reverserved after 24 hr of dialysis after po administration to rat (brain); format: organism-based; conditions: in vivo
[6] = biological target: T1, Amine oxidase [flavin-containing] A; assay: Inhibitory concentration against rat brain mitochondrial Monoamine oxidase A at 3 uM
How it was run: as §1, with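 “[3H]serotonin” for “[14C]phenethylamine”, “0.2” for “10”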

[7] = biological target: T2, Amine oxidase [flavin-containing] B; assay: Inhibitory activity against rat brain mitochondrial Monoamine oxidase B at 3 uM; how it was run: as §1
[8] = biological target: T1, Amine oxidase [flavin-containing] A; assay: Inhibition of the enzyme Monoamine oxidase A which was not completely reverserved after 24 hr of dialysis
How it was run: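 Reversibility: MAO extract preincubated with or without inhibitor 15 min at 37 °C, in duplicate, then dialysed 24 h at 4 °C with shaking against 0.1 M potassium phosphate pH 7.4, 5% sucrose, 1 mM dithiothreitol, buffer changed ca. 3 and 19 h. Undialysed portions held at 4 °C; both assayed together for MAO activity.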

[9] = biological target: T2, Amine oxidase [flavin-containing] B; assay: Inhibitory activity against rat brain mitochondrial Monoamine oxidase B at 0.003 uM; how it was run: as §1
[10] = biological target: T1, Amine oxidase [flavin-containing] A; assay: Inhibitory concentration against rat brain mitochondrial Monoamine oxidase A at <5 uM
How it was run: as §1, with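 “[3H]serotonin” for “[14C]phenethylamine”, “0.2” for “10”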

[11] = biological target: T2, Amine oxidase [flavin-containing] B; assay: Inhibitory activity against rat brain mitochondrial Monoamine oxidase B; how it was run: as §1
[12] = biological target: T1, Amine oxidase [flavin-containing] A; assay: Inhibitory activity against rat brain mitochondrial Monoamine oxidase A (Expt 2)
[13] = biological target: T1, Amine oxidase [flavin-containing] A; assay: Inhibitory concentration against rat brain mitochondrial Monoamine oxidase A (Expt 1)
How it was run: as §1, with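 “[3H]serotonin” for “[14C]phenethylamine”, “0.2” for “10”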

[14] = biological target: T2, Amine oxidase [flavin-containing] B; assay: Inhibitory activity against rat brain mitochondrial Monoamine oxidase B;NS=not significant at 0.1 uM; how it was run: as §1
[15] = biological target: T1, Amine oxidase [flavin-containing] A; assay: Inhibitory concentration against Monoamine oxidase A
How it was run: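 Rat brain mitochondrial MAO extract was preincubated ± inhibitor 15 min at 37 °C in 50 mM potassium phosphate (pH 7.4), then given [3H]serotonin at 0.2 μM final for 20 min. Blanks contained 2 mM pargyline. Products went into ethyl acetate/toluene for scintillation counting. Triplicates per concentration; IC50 extrapolated from mean % inhibition vs log concentration plots.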

[16] = biological target: T2, Amine oxidase [flavin-containing] B; assay: Inhibitory activity against Monoamine oxidase B; NS=not significant at 0.001 uM
How it was run: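 Rat brain mitochondrial MAO extract preincubated with or without inhibitor 15 min at 37 °C in 50 mM potassium phosphate, pH 7.4. [14C]phenethylamine was then added to 10 μM final and incubated 20 min. Blanks contained 2 mM pargyline. Products were extracted into ethyl acetate/toluene and counted by scintillation. Triplicates at each inhibitor concentration; mean percent inhibition.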

[17] = biological target: T1, Amine oxidase [flavin-containing] A; assay: Inhibition of the enzyme Monoamine oxidase A which was not completely reverserved after 24 hr of dialysis after 20 mg/kg po administration; format: organism-based; design: dose 20 mg/kg, route oral; conditions: in vivo
[18] = biological target: T2, Amine oxidase [flavin-containing] B; assay: Inhibitory activity against rat brain mitochondrial Monoamine oxidase B;NS=not significant at 1 uM; how it was run: as §1
[19] = biological target: T2, Amine oxidase [flavin-containing] B; assay: Inhibitory activity against rat brain mitochondrial Monoamine oxidase B at 0.5 uM; how it was run: as §1
[20] = biological target: T2, Amine oxidase [flavin-containing] B; assay: Inhibitory activity against rat brain mitochondrial Monoamine oxidase B; NS=not significant at 0.001 uM; how it was run: as §1
[21] = biological target: T2, Amine oxidase [flavin-containing] B; assay: Inhibitory activity against rat brain mitochondrial Monoamine oxidase B 0.1(uM); how it was run: as §1
[22] = biological target: T1, Amine oxidase [flavin-containing] A; assay: Inhibitory activity against Monoamine oxidase A at 1 uM
How it was run: as §1, with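 “[3H]serotonin” for “[14C]phenethylamine”, “0.2” for “10”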

[23] = biological target: T2, Amine oxidase [flavin-containing] B; assay: Inhibitory activity against rat brain mitochondrial Monoamine oxidase B at 0.0 uM; how it was run: as §1
[24] = biological target: T2, Amine oxidase [flavin-containing] B; assay: Inhibitory activity against rat brain mitochondrial Monoamine oxidase B; NS=not significant at 1 uM; how it was run: as §1
[25] = biological target: T1, Amine oxidase [flavin-containing] A; assay: Inhibitory concentration against rat brain mitochondrial Monoamine oxidase A at 0.5 uM
How it was run: as §1, with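 “[3H]serotonin” for “[14C]phenethylamine”, “0.2” for “10”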

[26] = biological target: T2, Amine oxidase [flavin-containing] B; assay: Inhibitory activity against rat brain mitochondrial Monoamine oxidase B at 0.1 uM; how it was run: as §1
[27] = biological target: T2, Amine oxidase [flavin-containing] B; assay: Inhibitory activity against Monoamine oxidase B at 1 uM; how it was run: as §1
[28] = biological target: T2, Amine oxidase [flavin-containing] B; assay: Inhibitory activity against rat brain mitochondrial Monoamine oxidase B at 50 uM; how it was run: as §1
[29] = biological target: T2, Amine oxidase [flavin-containing] B; assay: Inhibitory activity against rat brain mitochondrial Monoamine oxidase B at 0.03 uM; how it was run: as §1

Cc1nnc(-c2ccc3c(c2)S(=O)(=O)c2ccccc2C3=O)o1
Reversible [1]: 33% | IC50 [2]: Not Active | IC50 [3]: 0.002 µM

O=C1c2cc(N3CCSCC3)ccc2S(=O)(=O)c2cc(C3=NCCN3)ccc21
inhibition at 0.2 µM [4]: 10% | IC50 [3]: 0.02 µM

O=C1c2cc(Cl)ccc2S(=O)(=O)c2cc(C3=NCCN3)ccc21
Reversible [5]: 60% | inhibition at 0.2 µM [4]: 3% | IC50 [3]: 0.07 µM

c1ccc2c(c1)[nH]c1cc(C3=NCCN3)ccc12
inhibition at 3 µM [6]: 33% | inhibition at 3 µM [7]: 38%

CCCOc1ccc2c(c1)C(=O)c1ccc(-c3nnn(C)n3)cc1S2(=O)=O
Reversible [8]: 0% | inhibition at 0.003 µM [9]: -13% | IC50 [3]: 0.002 µM

O=C1c2ccccc2S(=O)(=O)c2cc(-c3ncc[nH]3)ccc21
Inhibition [10]: 44% | Inhibition [11]: 10%

CCCOc1ccc2c(c1)C(=O)c1ccc(C3=NCCN3)cc1S2(=O)=O
Reversible [8]: 2% | IC50 [12]: 0.009 µM | IC50 [13]: 0.04 µM | IC50 [14]: Not Active

Cc1nnc(-c2ccc3c(c2)OOc2ccccc2C3=O)o1
IC50 [15]: 0.002 µM | Inhibition [16]: Not Active | Reversible [17]: 12%

O=C1c2cc(NCCO)ccc2S(=O)(=O)c2cc(C3=NCCN3)ccc21
IC50 [18]: Not Active | IC50 [3]: 0.04 µM

COc1nc(-c2ccc3c(c2)S(=O)(=O)c2ccccc2C3=O)no1
inhibition at 0.5 µM [19]: 23% | IC50 [3]: 0.08 µM

Cc1ccc2c(c1)C(=O)c1ccc(-c3nnc(C)o3)cc1S2(=O)=O
Reversible [8]: 10% | IC50 [20]: Not Active | IC50 [3]: 0.002 µM

O=S1(=O)c2cc(C3=NCCN3)ccc2Oc2ccc(C3=NCCN3)cc21
% inhibition [21]: 5%

c1ccc2c(c1)cc(C1=NCCN1)c1ccccc12
inhibition at 1 µM [22]: 30%

CCCNc1ccc2c(c1)C(=O)c1ccc(C3=NCCN3)cc1S2(=O)=O
Reversible [8]: 0% | Inhibition [23]: 4% | IC50 [3]: 0.02 µM

CC(C)(C)c1ccc2c(c1)C(=O)c1ccc(C3=NCCN3)cc1S2(=O)=O
Reversible [8]: 56% | IC50 [24]: Not Active | IC50 [3]: 0.8 µM

O=C1c2ccccc2S(=O)(=O)c2cc(-c3nnc(C(F)(F)F)o3)ccc21
inhibition at 0.5 µM [25]: 7% | inhibition at 0.1 µM [26]: 7%

c1ccc2c(c1)Sc1ccc(C3=NCCN3)cc1S2
IC50 [15]: 0.3 µM | inhibition at 1 µM [27]: 31%

Cn1nnc(-c2ccc3c(c2)S(=O)(=O)c2ccccc2O3)n1
inhibition at 50 µM [28]: 10% | IC50 [3]: 0.002 µM

CN(C)c1ccc2c(c1)C(=O)c1ccc(C3=NCCN3)cc1S2(=O)=O
Reversible [8]: 21% | inhibition at 0.03 µM [29]: 8% | IC50 [3]: 0.02 µM
